Tests used:
[1] = system: MV4-11; experiment: Cytotoxicity against human MV411 cells after 72 hrs by MTS assay; format: functional, cell-based; settings: MV4-11, 72 h
How it was run: (§1)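 Commercial screen: tumour cells seeded at 0.5 to 100 x 10³ cells/well the day before dosing, then exposed 72 h to compound in duplicate, 9 serial 3.16-fold dilutions from 198 µM top concentration. MTS added for a further 4 h at 37 °C, absorbance read; IC50 taken as 50% inhibition of viability by curve fitting.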

[2] = system: MIA PaCa-2; experiment: Cytotoxicity against human MIAPaCa2 cells after 72 hrs by MTS assay; format: functional, cell-based; settings: MIA PaCa-2, 72 h; how it was run: as §1
[3] = system: MCF7; experiment: Cytotoxicity against human MCF7 cells after 72 hrs by MTS assay; format: functional, cell-based; settings: MCF7, 72 h; how it was run: as §1
[4] = Cytotoxicity against human Hs445 cells after 72 hrs by MTS assay; format: functional, cell-based; settings: Hs 445, 72 h; how it was run: as §1
[5] = molecular target: T1, Carboxypeptidase Y (Saccharomyces cerevisiae (strain ATCC 204508 / S288c) (Baker's yeast), UniProt P00729); experiment: Prodrug activation assessed as yeast carboxypeptidase Y mediated diastereoisomer formation at pH 7.6 by 31P NMR analysis
T1 sequence (P00729 whole entry): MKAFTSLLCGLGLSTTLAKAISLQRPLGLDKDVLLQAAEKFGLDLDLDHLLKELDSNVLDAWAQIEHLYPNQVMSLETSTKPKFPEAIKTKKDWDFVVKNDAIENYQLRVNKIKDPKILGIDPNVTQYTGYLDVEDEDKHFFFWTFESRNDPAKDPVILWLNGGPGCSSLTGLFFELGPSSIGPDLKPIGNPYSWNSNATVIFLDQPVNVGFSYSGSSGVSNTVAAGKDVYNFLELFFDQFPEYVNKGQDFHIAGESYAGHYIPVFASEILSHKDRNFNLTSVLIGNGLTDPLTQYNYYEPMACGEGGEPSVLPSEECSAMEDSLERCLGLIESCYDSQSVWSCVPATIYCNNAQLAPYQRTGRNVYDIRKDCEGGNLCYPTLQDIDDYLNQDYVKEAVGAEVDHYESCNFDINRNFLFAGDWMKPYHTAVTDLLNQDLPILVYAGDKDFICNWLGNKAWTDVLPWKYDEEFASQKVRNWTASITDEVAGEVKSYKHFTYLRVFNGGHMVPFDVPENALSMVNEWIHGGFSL
How it was run: (§2)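 ProTide (5.0 mg) dissolved in acetone-d6 (0.15 mL) plus Trizma buffer pH 7.6 (0.30 mL), treated with carboxypeptidase Y; conversion followed by ³¹P NMR over 14 h.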

[6] = system: SW-620; experiment: Cytotoxicity against human SW620 cells after 72 hrs by MTS assay; format: functional, cell-based; settings: SW-620, 72 h; how it was run: as §1
[7] = system: HEL 92.1.7; experiment: Cytotoxicity against human HEL 92.1.7 cells after 72 hrs by MTS assay; format: functional, cell-based; settings: HEL 92.1.7, 72 h; how it was run: as §1
[8] = system: RL; experiment: Cytotoxicity against human RL cells after 72 hrs by MTS assay; format: functional, cell-based; how it was run: as §1
[9] = molecular target: T1, Carboxypeptidase Y; experiment: Prodrug activation assessed as yeast carboxypeptidase Y mediated (2S)-2-((((2R,3S,4R,5R)-5-(6-azido-5-fluoro-2,4-dioxo-3,4-dihydropyrimidin-1(2H)-yl)-3,4-dihydroxytetrahydrofuran-2-yl)methoxy)(hydroxy)phosphorylamino)propanoic acid formation at pH 7.6 measured within 60 mins by 31P NMR analysis; settings: pH 7.6, 1 h; how it was run: as §2
[10] = Half life in acetone d6 at pH 7.6 Trizma buffer by 31P NMR analysis; format: physicochemical; settings: Trizma buffer with acetone-d6, pH 7.6; how it was run: as §2
[11] = Cytotoxicity against African green monkey Vero cells measured after 3 days by CelltiterGlo luminescence assay; format: cell-based; settings: chlorocebus sabaeus
How it was run: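 Vero cells seeded and left overnight; growth medium then replaced by serial compound dilutions, added in triplicate; medium-only wells defined 0% cytotoxicity. On day 3 cells were lysed and ATP content measured by luciferase luminescence (CellTiter-Glo); CC50 obtained from a 4-PL curve fit.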

[12] = system: Chikungunya virus; experiment: Antiviral activity against Chikungunya virus infected in African green monkey Vero cells assessed as reduction in virus-induced cytopathic effect pretreated for 1 hr followed by viral infection measured after 3 days by crystal violet staining based assay; format: functional, organism-based
[13] = molecular target: Orotidine 5'-phosphate decarboxylase (Methanobacterium thermoautotrophicum, UniProt O26232); experiment: Inhibition of Methanobacterium thermoautotrophicum ODCase; set-up: species or system Methanothermobacter thermautotrophicus
Sequence of Orotidine 5'-phosphate decarboxylase (Methanobacterium thermoautotrophicum, UniProt O26232) (O26232 whole entry): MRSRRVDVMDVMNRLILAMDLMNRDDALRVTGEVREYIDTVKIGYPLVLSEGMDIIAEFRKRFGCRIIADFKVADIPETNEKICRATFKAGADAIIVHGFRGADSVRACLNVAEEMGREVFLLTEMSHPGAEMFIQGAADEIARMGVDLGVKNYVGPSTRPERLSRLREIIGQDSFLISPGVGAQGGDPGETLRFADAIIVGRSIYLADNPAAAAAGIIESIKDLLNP

[14] = molecular target: T2, Orotidine 5'-phosphate decarboxylase (Saccharomyces cerevisiae S288c, UniProt P03962); experiment: Inhibition of yeast ODCase
T2 sequence (P03962 whole entry): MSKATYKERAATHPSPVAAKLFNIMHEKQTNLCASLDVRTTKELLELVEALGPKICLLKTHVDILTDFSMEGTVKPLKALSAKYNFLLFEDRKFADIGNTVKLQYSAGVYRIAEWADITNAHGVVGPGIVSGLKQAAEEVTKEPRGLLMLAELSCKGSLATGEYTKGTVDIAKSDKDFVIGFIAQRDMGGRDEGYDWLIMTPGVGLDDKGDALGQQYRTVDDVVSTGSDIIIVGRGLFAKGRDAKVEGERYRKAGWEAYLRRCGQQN

Row | Structure (SMILES) | IC50 [1] | IC50 [2] | IC50 [3] | IC50 [4] | Drug metabolism [5] | IC50 [6] | IC50 [7] | IC50 [8] | Drug metabolism [9] | half-life [10] | CC50 at 72 h [11] | EC50 [12] | Ki [13] | Ki [14]
1 | CCCCCCOC(=O)[C@H](C)NP(=O)(OC[C@H]1O[C@@H](n2c(N=[N+]=[N-])c(F)c(=O)[nH]c2=O)[C@H](O)[C@@H]1O)Oc1ccccc1 (some centres not stated) | 9 µM | > 50 µM | > 50 µM | 18 µM | 3.64 to 3.82 ppm | 38 µM | 39 µM | 20 µM |  |  |  |  |  | 
2 | C[C@H](NP(=O)(O)OC[C@H]1O[C@@H](n2c(N=[N+]=[N-])c(F)c(=O)[nH]c2=O)[C@H](O)[C@@H]1O)C(=O)O |  |  |  |  |  |  |  |  | 7.17 ppm | < 5 min |  |  |  | 
3 | [N-]=[N+]=Nc1c(F)c(=O)[nH]c(=O)n1[C@@H]1O[C@H](CO)[C@@H](O)[C@H]1O | 6.6 µM | 11 µM | 6 µM | 14 µM |  | 8 µM | 10 µM | 10 µM |  |  | 47 µM | > 200 µM |  | 
4 | O=c1cnn([C@@H]2O[C@H](CO)[C@@H](O)[C@H]2O)c(=O)[nH]1 [6-AZAURIDINE] |  |  |  |  |  |  |  |  |  |  | > 10 µM | 0.468 µM | 11 µM | 64 nM
5 | CCc1c(F)c(=O)[nH]c(=O)n1[C@@H]1O[C@H](CO)[C@@H](O)[C@H]1O |  |  | > 50 µM | > 50 µM |  | > 50 µM | > 50 µM | > 50 µM |  |  | > 200 µM | > 200 µM |  | 
6 | Cc1c(F)c(=O)[nH]c(=O)n1[C@@H]1O[C@H](COP(=O)(N[C@@H](C)C(=O)OCc2ccccc2)Oc2ccccc2)[C@@H](O)[C@H]1O (some centres not stated) | > 50 µM | > 50 µM | > 50 µM | > 50 µM |  | > 50 µM | > 50 µM | > 50 µM |  |  |  |  |  | 
7 | C[C@H](NP(=O)(OC[C@H]1O[C@@H](n2c(I)c(F)c(=O)[nH]c2=O)[C@H](O)[C@@H]1O)Oc1ccccc1)C(=O)OC1CCCCC1 (some centres not stated) | 0.74 µM | 4.57 µM | 8.12 µM | 3.8 µM |  | 4.84 µM | 4.1 µM | 2.6 µM |  |  |  |  |  | 
8 | CCCCCOC(=O)[C@H](C)NP(=O)(OC[C@H]1O[C@@H](n2c(I)c(F)c(=O)[nH]c2=O)[C@H](O)[C@@H]1O)Oc1ccccc1 (some centres not stated) | 0.2 µM | 1.31 µM | 7.83 µM | 2.6 µM |  | 1.12 µM | 0.5 µM | 0.8 µM |  |  |  |  |  | 
9 | Cc1c(F)c(=O)[nH]c(=O)n1[C@@H]1O[C@H](CO)[C@@H](O)[C@H]1O | 2 µM | 12 µM | 5.4 µM | 7 µM |  | 8.5 µM | 14 µM | 16 µM |  |  | 9.04 µM | > 200 µM |  | 
10 | CCCCCCOC(=O)[C@H](C)NP(=O)(OC[C@H]1O[C@@H](n2c(N=[N+]=[N-])c(F)c(=O)[nH]c2=O)[C@H](O)[C@@H]1O)Oc1cccc2ccccc12 (some centres not stated) | 6.2 µM | 24 µM | 31 µM | 6 µM |  | 21 µM | 10 µM | 9 µM |  |  |  |  |  | 

Reference: ChEMBL document CHEMBL4219052, “Synthesis and biological evaluation of 6-substituted-5-fluorouridine ProTides” (Bioorg Med Chem, 2018)
